From PMC6896334 (Cell reports, 2019)

How the values were obtained:
[1] = biological target: T1, NanoLuc luciferase ID1 fusion protein (Homo sapiens, UniProt P41134); assay: NanoBRET target engagement assay in permeabilized 293T cells; assay type: binding; conditions: 2 μM AGX51 tracer, 0–60 μM competitor, 50 μg/mL digitonin
T1 sequence (P41134 1-155): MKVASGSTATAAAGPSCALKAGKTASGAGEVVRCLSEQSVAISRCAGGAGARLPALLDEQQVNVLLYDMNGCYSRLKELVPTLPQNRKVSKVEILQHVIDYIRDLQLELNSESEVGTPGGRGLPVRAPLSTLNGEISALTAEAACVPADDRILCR
How it was run: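 293T cells transfected with an N-terminal NanoLuc–ID1 fusion construct and plated 24 h later. Cells received 2 µM fluorescent tracer plus 0–60 µM competitor, then were permeabilised with digitonin (50 µg/mL). NanoBRET Nano-Glo substrate was added and the BRET ratio read, following the kit protocol for intracellular target engagement.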

Id1 (59–104) = biological target: T2, Id1 (59–104) (Mus musculus, UniProt P20067); assay: UV crosslinking of AGX51-XL2 to purified Id1 and mass spectrometry; assay type: binding; conditions: 10-fold excess of AGX51
T2 sequence (P20067 59-104): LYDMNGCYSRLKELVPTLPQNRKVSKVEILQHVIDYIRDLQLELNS
How it was run: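 Purified Id1 (aa 59–104, 1 µg) was mixed in the dark with 19.7 ng of a benzophenone photoreactive test-compound analog in DMSO and UV-irradiated for 20 min, with a no-UV control. Samples were run in the dark on a 15% denaturing gel and silver stained. Bands were excised for mass spectrometry.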

Id1 crystals = biological target: T3, Id1 crystals (Mus musculus, UniProt P20067); assay: Exposure of Id1 crystals to compound; conditions: DMSO alone had no such effect
T3 sequence (P20067 51-104): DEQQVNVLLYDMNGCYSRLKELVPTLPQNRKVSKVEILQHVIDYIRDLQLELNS
How it was run: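 Mouse Id1 (residues 51–104) crystals grown by hanging-drop vapour diffusion at 4°C. Protein at 2.8 mg/mL (20 mM Tris pH 8.0, 0.25 M NaCl, 5 mM DTT) was mixed 1:1 with reservoir of 0.1 M sodium citrate pH 6.5, 0.2 M magnesium acetate and 10% PEG8000.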

Water solubility = assay type: physicochemical
ID1, ID2, ID3, and ID4 = assay: Western blot for ID proteins in HCT116 cells; assay type: cell-based, human; conditions: HCT116, 40 μM, 0-48 hours
E protein binding = assay: EMSA on whole cell lysates from HCT116 cells; assay type: cell-based, human; conditions: HCT116, 40 μM, 24 h
E47-ID1 cellular complex = biological target: T4, E47-ID1 cellular complex (Homo sapiens, UniProt P41134); assay: Immunoprecipitation of endogenous ID1 and E47 in HCT116 cells; assay type: cell-based; conditions: HCT116, 60 μM, 1 h
T4 sequence (P41134 1-155): T1 sequence (P41134 1-155)
How it was run: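 HCT116 cells were exposed for 1 h and lysed in NP40 or RIPA buffer with phosphatase/protease inhibitors, then cleared 15 min at 15,000 rpm, 4°C. Lysates were immunoprecipitated overnight at 4°C with anti-ID1 or anti-E2A plus protein G/A beads, washed four times and eluted in SDS sample buffer. SDS-PAGE/PVDF blots (5% milk in TBS-0.1% Tween20) were probed for ID1 (1:500) or E2A (1:1000), alongside whole-cell lysate blots.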

HUVECs [2] = assay: HUVEC cell growth; assay type: cell-based, human; conditions: 20 μM, 5 days
How it was run: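 HUVECs seeded at 38,000 cells per 24-well well, in triplicate for each time point, with 20 µM test compound or DMSO. Viable cells were counted by trypan blue exclusion on days 1, 3 and 5 after seeding.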

HCT116 cells = assay: HCT116 cell viability; assay type: cell-based, human
How it was run: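 MTT viability: cells seeded at 5000/well and left overnight, then exposed to the test compound for 24 h. MTT (5 mg/mL) was added for 4 h, medium removed and formazan dissolved in DMSO. Absorbance was read at 570 nm.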

Cyclin D1 [3] = assay: Western blot for Cyclin D1 in HUVECs; assay type: cell-based, human; conditions: 0–40 μM, 24 h
How it was run: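 HUVECs treated with 0–40 µM test compound for 24 h. Whole-cell lysates were immunoblotted for the target protein. Infrared band intensities were blank-subtracted and normalised to tubulin.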

Cyclin D1 [4] = assay: Western blot for Cyclin D1 in HCT116 cells; assay type: cell-based, human; conditions: HCT116, 40 μM, 0-48 hours
HUVECs [5] = assay: HUVEC cell branching assay on matrigel; assay type: cell-based, human; conditions: 0–40 μM, 18–20 h on matrigel, vs vehicle, p < 0.05
How it was run: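 HUVECs (80,000 per well) in EGM-2 containing the test compound at the indicated concentration were plated on Matrigel pre-solidified for 30 min at 37°C. After 18–20 h, media was removed and wells were fixed in 10% buffered formalin for 15 min. Tubes were imaged by inverted microscope at 10x. Nodes, junctions, meshes and total branching length were scored by Angiogenesis Analyzer, n = 4 per concentration, Wilcoxon test.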

HUVECs [6] = assay: HUVEC scratch assay; assay type: cell-based, human; conditions: 0–40 μM, 24 h
How it was run: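 HUVECs grown on 0.1% fibronectin-coated wells to confluence over 24 h. They were then serum-starved for 4 h in endothelial basal medium and scratched with a pipette tip to create a cell-free zone before exposure to the test compound.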

[7] = 14-day toxicity study, i.p. dosing; assay type: in vivo, mouse; conditions: mice, 60 mg/kg i.p. bid, 14 days
How it was run: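 Mice given the test compound or vehicle (70% DMSO in water) i.p. at 60 mg/kg twice daily for 14 consecutive days. They were sacrificed 24 h after the last dose for gross and complete necropsy and clinical pathology. Clinical chemistry covered BUN, creatinine, ALP, ALT, AST, GGT, bilirubin, total protein, albumin, globulin, phosphorus, glucose, cholesterol, calcium, sodium, potassium and chloride.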

[8] = system: choroidal neovascularization; assay: Laser-induced choroidal neovascularization; assay type: in vivo, mouse
How it was run: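 Female C57BL/6 mice aged 4–6 weeks had laser rupture of Bruch's membrane at three sites per eye. Test compounds (1 or 5 µg) or DMSO were given intravitreally. At day 14, choroidal flat mounts were stained with FITC-Griffonia simplicifolia lectin, and CNV area was measured by fluorescence image analysis by an observer masked to group.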

CCC(=O)N(CCC(c1ccc2c(c1)OCO2)c1ccccc1OC)Cc1ccccc1 (stereo not drawn) [AGX51, N-(3-(benzo[d][1,3]dioxol-5-yl)-3-(2-methoxyphenyl)propyl)-N-benzylpropionamide]
competition with the AGX51 tracer (BRET ratio) [1]: able to compete the AGX51 tracer
AGX51-XL2 binding to Id1 in the presence of competitor (Id1 (59–104)): significant decrease in AGX51-XL2 binding to Id1
effect on Id1 crystals (Id1 crystals): the crystals melted
water solubility (Water solubility): water insoluble
ID1, ID2, ID3 and ID4 protein levels (ID1, ID2, ID3, and ID4): reduced levels of ID1, ID2, ID3, and ID4
E protein binding in cell lysates (E protein binding): small increase in E protein binding
levels of co-precipitated E47 / ID1 (E47-ID1 cellular complex): markedly reduced the levels of the co-precipitated proteins
cell viability / growth (HUVECs [2]): reduced cell viability
cell viability (MTT) (HCT116 cells; HCT116, 40 μM, 24 hours): reduced cell viability
IC50 (HCT116 cells; Homo sapiens, HCT-116, 24 h): 22.3 µM
Cyclin D1 levels (Cyclin D1 [3]): reduction in Cyclin D1 levels
Cyclin D1 levels (Cyclin D1 [4]): reduction in Cyclin D1 levels
vascular branching (nodes, junctions, meshes, total branching length) (HUVECs [5]): significantly impaired in a dose-dependent manner
HUVEC migration after scratch (HUVECs [6]): significantly impaired HUVEC migration
clinical chemistry parameters and hematology [7]: within normal limits
gross necropsy and histopathological evaluation of all major organs [7]: No abnormal findings
mortality or morbidity [7]: no mortality or morbidity was observed
weight loss [7]: no significant weight loss
area of CNV ([8]; intravitreal 5 μg on days 1 and 7, day 14, p < 0.05): effective at significantly reducing CNV
area of CNV ([8]; twice-daily i.p. injections ~30 mg/kg (500 μg), 14 days, vs vehicle, p < 0.05): significantly reduced CNV
area of CNV ([8]; two intravitreal injections of 10 μg 1 week apart, day 14, vs vehicle, p < 0.05): significantly suppressed CNV
